A short description of data set [1]: (§1) Selectivity index, ratio of CC50 for mouse J774A1 cells to IC50 for Leishmania donovani intracellular amastigotes infected in mouse J774A1 cells. It counts as functional, J774.A1. A digest of the protocol: (§2)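 SI is based on CC50 in J-774-A-1 macrophages and IC50 in the antileishmanial assay.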
Data set [2] is described as follows: Cytotoxicity against mouse J774A1 cells after 48 hrs by Geimsa staining method. Format: cell-based, J774.A1. Put shortly: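 Mouse macrophage line J-774-A-1 used for the cytotoxicity read-out. CC50 is the concentration giving 50% inhibition of cell viability.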
Data set [3] relates to Leishmania donovani. In words: Antileishmanial activity against Leishmania donovani intracellular amastigotes infected in mouse J774A1 cells after 48 hrs by luciferase activity-based drug susceptibility assay. The conditions noted are these: for Activity: J774.A1; for IC50: J774.A1, 48 h. It counts as functional, organism-based. A digest of the protocol:
(§3)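 Intracellular amastigotes of transgenic L. donovani in mouse J-774-A-1 macrophages, exposed to a range of concentrations up to a maximum of 10 µg/ml. Sodium stibogluconate and pentamidine served as reference drugs. IC50 calculated by Probit analysis.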

For data set [4], the system named is Leishmania donovani. In words: Antileishmanial activity against Leishmania donovani extracellular promastigotes after 72 hrs by luciferase activity-based drug susceptibility assay. Format: functional, organism-based. Put shortly:
(§4)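 Transgenic L. donovani promastigotes tested at various concentrations up to a maximum of 10 µg/ml, with sodium stibogluconate and pentamidine as reference drugs. IC50 derived by Probit analysis.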

The test system of data set [5] is Leishmania donovani. In words: Antileishmanial activity against Leishmania donovani intracellular amastigotes infected in mouse J774A1 cells at 10 ug/ml after 48 hrs by luciferase activity-based drug susceptibility assay. Format: functional. Particulars: for inhibition at 10 µg/mL: J774.A1, 48 h. A digest of the protocol:
as §3

Data set [6] relates to Leishmania donovani. In words: Antileishmanial activity against Leishmania donovani extracellular promastigotes at 10 ug/ml after 72 hrs by luciferase activity-based drug susceptibility assay. It counts as functional. A digest of the protocol: as §4
Data set [7] concerns Leishmania donovani. Description: Antileishmanial activity against Leishmania donovani infected in hamster assessed as inhibition of parasite growth at 50 mg/kg, ip for 10 days. Particulars: 240 h, route intraperitoneal. Format: functional. A digest of the protocol: (§5)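 L. donovani-infected hamster model. Dosing was intraperitoneal, 10 doses: test compounds at 50 mg/kg, sodium stibogluconate at 20 mg/kg, pentamidine at 40 mg/kg. Read-out is percent inhibition of parasites.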

Data set [8] concerns Leishmania donovani. In words: Antileishmanial activity against Leishmania donovani infected in hamster assessed as inhibition of parasite growth at 20 mg/kg, ip for 10 days. It counts as functional, organism-based. On the set-up: dose 20 mg/kg. Put shortly: as §5
In data set [9] the test system is J774.A1. The description is as §1. Format: functional. Put shortly: as §2
Data set [10] has as its system Leishmania donovani. In words: Antileishmanial activity against Leishmania donovani infected in hamster assessed as inhibition of parasite growth at 40 mg/kg, ip for 10 days. Particulars: 240 h, route intraperitoneal. Format: functional. A digest of the protocol:
as §5

Converted amounts (≈) assume the structure as drawn.

The text below walks through data of ChEMBL document CHEMBL1136836, “Aryloxy cyclohexyl imidazoles: a novel class of antileishmanial agents” (Bioorg Med Chem Lett, 2009).

`O=[N+]([O-])c1ccc(O[C@H]2CCCC[C@@H]2Cn2ccnc2)c(C(F)(F)F)c1`: the “Ratio CC50/IC50” value in data set [1] was 6.49. Moreover, the CC50 at 48 h in data set [2] turned out to be 13.8 µg/mL (≈ 37.5 µM). The Activity result in data set [3] and in [4] was “Dose-dependent effect” throughout. For the same compound, the IC50 in data set [3] was found to be 2.13 µg/mL (≈ 5.77 µM); in data set [4], 2.37 µg/mL (≈ 6.42 µM). In addition, the inhibition at 10 µg/mL in data set [5] and in [6] was 100% in each case.
Regarding `O=[N+]([O-])c1ccc(OC2C(n3ccnc3)CCCC2n2ccnc2)cc1` (stereo not drawn), in data set [1], the “Ratio CC50/IC50” value was more than 11.4. The CC50 at 48 h in [2] was more than 100 µg/mL. The Activity result in data set [3] and in data set [4] was “Dose-dependent effect” in each case. For the same compound, the IC50 was found to be 8.76 µg/mL (≈ 24.8 µM) in [3] and 4.67 µg/mL (≈ 13.2 µM) in data set [4]. The inhibition at 10 µg/mL in data set [5] and in data set [6] was 100% each time.
Consider `O=[N+]([O-])c1ccccc1O[C@H]1CCCC[C@@H]1Cn1ccnc1`, for which the “Ratio CC50/IC50” value in [1] came out at 9.39. Besides, half-maximal cytotoxicity in [2] (CC50 at 48 h) was put at 63.1 µg/mL (≈ 209 µM). For the same compound, the Activity entry in data set [3] and in data set [4] was “Dose-dependent effect” in each case. Moreover, the IC50 in data set [3] was 6.72 µg/mL (≈ 22.3 µM); in data set [4], 4.23 µg/mL (≈ 14 µM). In addition, the inhibition at 10 µg/mL in [5] and in data set [6] was 100% each time.
With `O=[N+]([O-])c1ccc(O[C@H]2CCCC[C@@H]2Cn2ccnc2)cc1`, in data set [1], the “Ratio CC50/IC50” value stood at 9.757. Moreover, it took 44.6 µg/mL (≈ 148 µM) to reach half-maximal cytotoxicity in data set [2] (CC50 at 48 h). Further, the Activity entry in data set [3] and in data set [4] was “Dose-dependent effect” each time. In addition, the IC50 in [3] was 4.57 µg/mL (≈ 15.2 µM); in data set [4], 0.82 µg/mL (≈ 2.72 µM). For the same compound, the inhibition at 10 µg/mL in data set [5] and in data set [6] was 100% in each case.
For the compound `FC(F)(F)c1ccc(OC2C(Cn3ccnc3)CCCC2Cn2ccnc2)cc1` (stereo not drawn), the inhibition in vivo at 50 mg/kg in data set [7] was found to be 51%. Also, in data set [1], the “Ratio CC50/IC50” value is listed as 83.6. This compound also returned a CC50 at 48 h in data set [2] of 94.5 µg/mL (≈ 234 µM). Further, the Activity result in data set [3] and in [4] was “Dose-dependent effect” each time. Besides, the half-maximal inhibitory concentration (IC50) in [3] is 1.13 µg/mL (≈ 2.79 µM); in data set [4], 3.28 µg/mL (≈ 8.12 µM). In addition, the inhibition at 10 µg/mL in data set [5] and in data set [6] was 100% each time.
For `O=[N+]([O-])c1ccccc1OC1C(Cn2ccnc2)CCCC1Cn1ccnc1` (stereo not drawn), the “Ratio CC50/IC50” value in data set [1] turned out to be 28.47. In [2], the CC50 at 48 h is 69.4 µg/mL (≈ 182 µM). The Activity entry in [3] and in data set [4] was “Dose-dependent effect” throughout. Further, the IC50 in data set [3] turned out to be 2.44 µg/mL (≈ 6.39 µM); in data set [4], 9.57 µg/mL (≈ 25.1 µM). Moreover, the inhibition at 10 µg/mL in data set [5] and in [6] was 100% throughout.
For the compound `O=[N+]([O-])c1ccc(O[C@H]2CCCC[C@@H]2Cn2ccnc2)c(F)c1`, in [7], the inhibition in vivo at 50 mg/kg was 55.4%. Besides, the “Ratio CC50/IC50” value in data set [1] was more than 140.84. This compound showed a CC50 at 48 h in [2] of more than 100 µg/mL. Moreover, the Activity result in data set [3] and in data set [4] was “Dose-dependent effect” in each case. Also, the IC50 in data set [3] was found to be 0.71 µg/mL (≈ 2.22 µM); in [4], 1.08 µg/mL (≈ 3.38 µM). In addition, the inhibition at 10 µg/mL in data set [5] and in data set [6] was 100% each time.
Turning to “D-gluconic acid 2,4:2',4'-O-[oxybis(oxidostibylidyne)]bis-trisodium salt nonahydrate”, the results for the inhibition in [8], in data set [5] (J774.A1) and in [6] were 84.1%, 100% and 100%, respectively. In addition, in data set [9], the Ratio CC50/IC50 came to 6.38. In addition, the Activity result in data set [3] and in data set [4] was “Dose-dependent effect” each time.
As to `FC(F)(F)c1ccc(OC2C(n3ccnc3)CCCC2n2ccnc2)cc1` (stereo not drawn), the inhibition in vivo at 50 mg/kg in data set [7] came to 36.8%. Moreover, the “Ratio CC50/IC50” value in data set [1] worked out at 32.143. Also, in data set [2], the CC50 at 48 h is 96.4 µg/mL (≈ 256 µM). Besides, the Activity result in [3] and in [4] was “Dose-dependent effect” throughout. The IC50 came to 3 µg/mL (≈ 7.97 µM) in data set [3] and 2.06 µg/mL (≈ 5.47 µM) in data set [4]. The inhibition at 10 µg/mL in data set [5] and in [6] was 100% throughout.
As for `FC(F)(F)c1ccc(O[C@H]2CCCC[C@@H]2Cn2ccnc2)cc1`, in data set [1], the “Ratio CC50/IC50” value turned out to be 9.292. The compound also registered a CC50 at 48 h in data set [2] of 35.6 µg/mL (≈ 110 µM). The Activity result in data set [3] and in data set [4] was “Dose-dependent effect” throughout. Also, the IC50 is 3.83 µg/mL (≈ 11.8 µM) in data set [3] and 0.81 µg/mL (≈ 2.5 µM) in [4]. Moreover, the inhibition at 10 µg/mL in [5] and in data set [6] was 100% in each case.
Regarding `OC1C(Cn2ccnc2)CCCC1Cn1ccnc1` (stereo not drawn), the “Ratio CC50/IC50” value in data set [1] is recorded as more than 9.28. In [2], the CC50 at 48 h is more than 100 µg/mL. For the same compound, the Activity result in [3] and in data set [4] was “Dose-dependent effect” in each case. Besides, the half-maximal inhibitory concentration (IC50) turned out to be 10.8 µg/mL (≈ 41.4 µM) in [3] and 9.4 µg/mL (≈ 36.1 µM) in data set [4]. In addition, the inhibition at 10 µg/mL in data set [5] and in data set [6] was 100% in each case.
In the case of `O=[N+]([O-])c1ccc(OC2C(n3ccnc3)CCCC2n2ccnc2)c(F)c1` (stereo not drawn), the inhibition in vivo at 50 mg/kg in [7] is 56.7%. Also, the “Ratio CC50/IC50” value in data set [1] turned out to be 30. In addition, in data set [2], the CC50 at 48 h worked out at 90.6 µg/mL (≈ 244 µM). Besides, the Activity entry in data set [3] and in data set [4] was “Dose-dependent effect” throughout. In addition, the IC50 in data set [3] stood at 3.02 µg/mL (≈ 8.13 µM); in data set [4], 6.13 µg/mL (≈ 16.5 µM). For the same compound, the inhibition at 10 µg/mL in data set [5] and in [6] was 100% in each case.
`O=[N+]([O-])c1ccc(OC2C(Cn3ccnc3)CCCC2Cn2ccnc2)cc1` (stereo not drawn): in data set [7], the inhibition in vivo at 50 mg/kg amounted to 52%. Moreover, the “Ratio CC50/IC50” value in [1] was 37.51. Besides, the CC50 at 48 h in data set [2] was found to be 73.9 µg/mL (≈ 194 µM). Also, the Activity result in data set [3] and in data set [4] was “Dose-dependent effect” in each case. Besides, the results for the half-inhibitory concentration (IC50) in data set [3] and in [4] were 1.97 µg/mL (≈ 5.16 µM) and 5.52 µg/mL (≈ 14.5 µM), respectively. Also, the inhibition at 10 µg/mL in data set [5] and in [6] was 100% throughout.
Turning to `O=[N+]([O-])c1ccc(OC2C(Cn3ccnc3)CCCC2Cn2ccnc2)c(F)c1` (stereo not drawn), in data set [7], the inhibition in vivo at 50 mg/kg is 77.9%. In data set [1], the “Ratio CC50/IC50” value is listed as 33.64. The CC50 at 48 h in data set [2] was 39.4 µg/mL (≈ 98.6 µM). The Activity entry in [3] and in [4] was “Dose-dependent effect” in each case. Moreover, the IC50 in data set [3] stood at 1.17 µg/mL (≈ 2.93 µM); in data set [4], 3.57 µg/mL (≈ 8.94 µM). For the same compound, the inhibition at 10 µg/mL in data set [5] and in data set [6] was 100% each time.
As to `O=[N+]([O-])c1ccc(OC2C(Cn3ccnc3)CCCC2Cn2ccnc2)c(C(F)(F)F)c1` (stereo not drawn), the “Ratio CC50/IC50” value in [1] worked out at 24.557. The midpoint of cytotoxicity in data set [2], the CC50 at 48 h, lay at 14.4 µg/mL (≈ 32.1 µM). Moreover, the Activity result in data set [3] and in data set [4] was “Dose-dependent effect” in each case. Besides, the IC50 in data set [3] is 0.588 µg/mL (≈ 1.31 µM); in data set [4] it was 6.72 µg/mL (≈ 15 µM). The inhibition at 10 µg/mL in [5] and in data set [6] was 100% throughout.
`N=C(N)c1ccc(OCCCCCOc2ccc(C(=N)N)cc2)cc1` [PENTAMIDINE]: the inhibition in vivo at 40 mg/kg in data set [10] is 92%. Further, in data set [1], the “Ratio CC50/IC50” value came to 2.58. The midpoint of cytotoxicity in data set [2], the CC50 at 48 h, lay at 31.3 µg/mL (≈ 92 µM). Also, the Activity entry in [3] and in data set [4] was “Dose-dependent effect” in each case. In addition, the IC50 in data set [3] was 12.1 µg/mL (≈ 35.6 µM); in data set [4] it was 0.643 µg/mL (≈ 1.89 µM). Also, the inhibition at 10 µg/mL in [5] and in [6] was 100% each time.
